Measured values published in ChEMBL document CHEMBL2040809, “Synthesis and biological activity evaluation of cytidine-5'-deoxy-5-fluoro-N-[(alkoxy/aryloxy)] carbonyl-cyclic 2',3'-carbonates” (Eur J Med Chem, 2012).
≈ marks a conversion by molar mass, not a printed value.

Legend:
Salmonella typhimurium [1] = test: Mutagenic activity in Salmonella typhimurium TA1535 at 0.312 to 5 mg/plate preincubated for 20 mins before addition in presence of liver S9 mixture; format: toxicity, organism-based; conditions: salmonella enterica subsp. enterica serovar typhimurium
Summary of the method: (§1)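 Pre-incubation trial (Trial II) with histidine-dependent auxotrophs. Test solution is pre-incubated with bacterial suspension and S9 mix (10% v/v) or substitution buffer before plating on selective agar. Revertant colonies are counted against the concurrent vehicle control. Triplicate plates per dose and per control (negative, vehicle, positive reference mutagens).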

Salmonella typhimurium [2] = test: Mutagenic activity in Salmonella typhimurium TA1537 at 0.312 to 5 mg/plate preincubated for 20 mins before addition in presence of liver S9 mixture; format: toxicity, organism-based; conditions: salmonella enterica subsp. enterica serovar typhimurium; summary of the method: as §1
Salmonella typhimurium [3] = test: Mutagenic activity in Salmonella typhimurium TA100 at 0.312 to 5 mg/plate measured after incubation of upside down for 48 hrs in absence of liver S9 mixture; format: toxicity, organism-based; conditions: salmonella enterica subsp. enterica serovar typhimurium
Summary of the method: (§2)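 Plate incorporation trial (Trial I) with histidine-dependent auxotrophs. Revertant colonies are counted against the concurrent vehicle control. Each dose and each control, including negative, vehicle and positive reference mutagens, run in triplicate plates.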

Salmonella typhimurium [4] = test: Mutagenic activity in Salmonella typhimurium TA102 at 0.312 to 5 mg/plate preincubated for 20 mins before addition in presence of liver S9 mixture; format: toxicity, organism-based; conditions: salmonella enterica subsp. enterica serovar typhimurium; summary of the method: as §1
Salmonella typhimurium [5] = test: Mutagenic activity in Salmonella typhimurium TA98 at 0.312 to 5 mg/plate measured after incubation of upside down for 48 hrs in presence of liver S9 mixture; format: toxicity, organism-based; conditions: salmonella enterica subsp. enterica serovar typhimurium, s9, 48 h; summary of the method: as §2
Salmonella typhimurium [6] = test: Mutagenic activity in Salmonella typhimurium TA98 at 0.312 to 5 mg/plate measured after incubation of upside down for 48 hrs in absence of liver S9 mixture; format: toxicity, organism-based; conditions: salmonella enterica subsp. enterica serovar typhimurium; summary of the method: as §2
[7] = Cytotoxicity against human PZ-HPV-7 cells after 3 days MTT assay; format: functional, cell-based; conditions: 72 h
Summary of the method: (§3)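 Cells held as monolayers in DMEM with 10% supplement. Seeded in 96-well plates on day 0 at densities set by doubling time: 1 × 10⁴/mL for HeLa and NCI-69, 2 × 10⁴/mL for MCF-7, 3 × 10⁴/mL for PZ-HPV-7. Five dilutions (10⁻⁸–5 × 10⁻⁶ mol/l), freshly prepared, added for 72 h. Growth read by MTT (succinate dehydrogenase activity); IC50 derived.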

Salmonella typhimurium [8] = test: Mutagenic activity in Salmonella typhimurium TA1535 at 0.312 to 5 mg/plate preincubated for 20 mins before addition in absence of liver S9 mixture; format: toxicity, organism-based; conditions: salmonella enterica subsp. enterica serovar typhimurium; summary of the method: as §1
Salmonella typhimurium [9] = test: Mutagenic activity in Salmonella typhimurium TA100 at 0.312 to 5 mg/plate measured after incubation of upside down for 48 hrs in presence of liver S9 mixture; format: toxicity, organism-based; conditions: salmonella enterica subsp. enterica serovar typhimurium, s9, 48 h; summary of the method: as §2
Salmonella typhimurium [10] = test: Mutagenic activity in Salmonella typhimurium TA1537 at 0.312 to 5 mg/plate measured after incubation of upside down for 48 hrs in presence of liver S9 mixture; format: toxicity, organism-based; conditions: salmonella enterica subsp. enterica serovar typhimurium, s9, 48 h; summary of the method: as §2
Salmonella typhimurium [11] = test: Mutagenic activity in Salmonella typhimurium TA100 at 0.312 to 5 mg/plate preincubated for 20 mins before addition in presence of liver S9 mixture; format: toxicity, organism-based; conditions: salmonella enterica subsp. enterica serovar typhimurium; summary of the method: as §1
Salmonella typhimurium [12] = test: Mutagenic activity in Salmonella typhimurium TA102 at 0.312 to 5 mg/plate preincubated for 20 mins before addition in absence of liver S9 mixture; format: toxicity, organism-based; conditions: salmonella enterica subsp. enterica serovar typhimurium; summary of the method: as §1
Salmonella typhimurium [13] = test: Mutagenic activity in Salmonella typhimurium TA102 at 0.312 to 5 mg/plate measured after incubation of upside down for 48 hrs in absence of liver S9 mixture; format: toxicity, organism-based; conditions: salmonella enterica subsp. enterica serovar typhimurium; summary of the method: as §2
HeLa = test: Cytotoxicity against human HeLa cells after 3 days MTT assay; format: functional, cell-based; conditions: 72 h; summary of the method: as §3
Salmonella typhimurium [14] = test: Mutagenic activity in Salmonella typhimurium TA1535 at 0.312 to 5 mg/plate measured after incubation of upside down for 48 hrs in absence of liver S9 mixture; format: toxicity, organism-based; conditions: salmonella enterica subsp. enterica serovar typhimurium; summary of the method: as §2
Salmonella typhimurium [15] = test: Mutagenic activity in Salmonella typhimurium TA98 at 0.312 to 5 mg/plate preincubated for 20 mins before addition in presence of liver S9 mixture; format: toxicity, organism-based; conditions: salmonella enterica subsp. enterica serovar typhimurium; summary of the method: as §1
Salmonella typhimurium [16] = test: Mutagenic activity in Salmonella typhimurium TA98 at 0.312 to 5 mg/plate preincubated for 20 mins before addition in absence of liver S9 mixture; format: toxicity, organism-based; conditions: salmonella enterica subsp. enterica serovar typhimurium; summary of the method: as §1
Salmonella typhimurium [17] = test: Mutagenic activity in Salmonella typhimurium TA1537 at 0.312 to 5 mg/plate preincubated for 20 mins before addition in absence of liver S9 mixture; format: toxicity, organism-based; conditions: salmonella enterica subsp. enterica serovar typhimurium; summary of the method: as §1
Salmonella typhimurium [18] = test: Mutagenic activity in Salmonella typhimurium TA102 at 0.312 to 5 mg/plate measured after incubation of upside down for 48 hrs in presence of liver S9 mixture; format: toxicity, organism-based; conditions: salmonella enterica subsp. enterica serovar typhimurium, s9, 48 h; summary of the method: as §2
Salmonella typhimurium [19] = test: Mutagenic activity in Salmonella typhimurium TA1535 at 0.312 to 5 mg/plate measured after incubation of upside down for 48 hrs in presence of liver S9 mixture; format: toxicity, organism-based; conditions: salmonella enterica subsp. enterica serovar typhimurium, s9, 48 h; summary of the method: as §2
Salmonella typhimurium [20] = test: Mutagenic activity in Salmonella typhimurium TA100 at 0.312 to 5 mg/plate preincubated for 20 mins before addition in absence of liver S9 mixture; format: toxicity, organism-based; conditions: salmonella enterica subsp. enterica serovar typhimurium; summary of the method: as §1
NCI-H69 = test: Cytotoxicity against human NCI-H69 cells after 3 days MTT assay; format: functional, cell-based; conditions: NCI-H69, 72 h; summary of the method: as §3
MCF7 = test: Cytotoxicity against human MCF7 cells after 3 days MTT assay; format: functional, cell-based; conditions: MCF7, 72 h; summary of the method: as §3
Salmonella typhimurium [21] = test: Mutagenic activity in Salmonella typhimurium TA1537 at 0.312 to 5 mg/plate measured after incubation of upside down for 48 hrs in absence of liver S9 mixture; format: toxicity, organism-based; conditions: salmonella enterica subsp. enterica serovar typhimurium; summary of the method: as §2

SMILES | Activity (Salmonella typhimurium [1]) | Activity (Salmonella typhimurium [2]) | Activity (Salmonella typhimurium [3]) | Activity (Salmonella typhimurium [4]) | Activity (Salmonella typhimurium [5]) | Activity (Salmonella typhimurium [6]) | IC50 [7] | Activity (Salmonella typhimurium [8]) | Activity (Salmonella typhimurium [9]) | Activity (Salmonella typhimurium [10]) | Activity (Salmonella typhimurium [11]) | Activity (Salmonella typhimurium [12]) | Activity (Salmonella typhimurium [13]) | IC50 (HeLa) | Activity (Salmonella typhimurium [14]) | Activity (Salmonella typhimurium [15]) | Activity (Salmonella typhimurium [16]) | Activity (Salmonella typhimurium [17]) | IC50 (NCI-H69) | IC50 (MCF7) | also measured
CCC(C)COC(=O)Nc1nc(=O)n([C@@H]2O[C@H](C)[C@@H](O)[C@H]2O)cc1F (stereo partly drawn) | Non-toxic | Non-toxic | Non-toxic | Non-toxic | Non-toxic | Non-toxic | 250 µg/mL (≈ 696 µM) | Non-toxic | Non-toxic | Non-toxic | Non-toxic | Non-toxic | Non-toxic | 0.09 µg/mL (≈ 0.25 µM) | Non-toxic | Non-toxic | Non-toxic | Non-toxic | 370 µg/mL (≈ 1030 µM) | 120 µg/mL (≈ 334 µM) | Activity (Salmonella typhimurium [18]): Non-toxic; Activity (Salmonella typhimurium [19]): Non-toxic; Activity (Salmonella typhimurium [20]): Non-toxic; Activity (Salmonella typhimurium [21]): Non-toxic
CC(C)CCOC(=O)Nc1nc(=O)n([C@@H]2O[C@H](C)[C@@H](O)[C@H]2O)cc1F | Non-toxic | Non-toxic | Non-toxic | Non-toxic | Non-toxic | Non-toxic | 250 µg/mL (≈ 696 µM) | Non-toxic | Non-toxic | Non-toxic | Non-toxic | Non-toxic | Non-toxic | 0.09 µg/mL (≈ 0.25 µM) | Non-toxic | Non-toxic | Non-toxic | Non-toxic | 370 µg/mL (≈ 1030 µM) | 120 µg/mL (≈ 334 µM) | Activity (Salmonella typhimurium [18]): Non-toxic; Activity (Salmonella typhimurium [19]): Non-toxic; Activity (Salmonella typhimurium [20]): Non-toxic; Activity (Salmonella typhimurium [21]): Non-toxic
C[C@H]1O[C@@H](n2cc(F)c(NC(=O)Oc3ccc([N+](=O)[O-])cc3)nc2=O)[C@H](O)[C@@H]1O | Non-toxic | Non-toxic | Non-toxic | Non-toxic | Non-toxic | Non-toxic | 90 µg/mL (≈ 219 µM) | Non-toxic | Non-toxic | Non-toxic | Non-toxic | Non-toxic | Non-toxic | 0.01 µg/mL (≈ 0.0244 µM) | Non-toxic | Non-toxic | Non-toxic | Non-toxic | 100 µg/mL (≈ 244 µM) | 180 µg/mL (≈ 439 µM) | Activity (Salmonella typhimurium [18]): Non-toxic; Activity (Salmonella typhimurium [19]): Non-toxic; Activity (Salmonella typhimurium [20]): Non-toxic; Activity (Salmonella typhimurium [21]): Non-toxic
C[C@H]1O[C@@H](n2cc(F)c(NC(=O)Oc3ccc(Cl)cc3)nc2=O)[C@H](O)[C@@H]1O | Non-toxic | Non-toxic | Non-toxic | Non-toxic | Non-toxic | Non-toxic | 70 µg/mL (≈ 175 µM) | Non-toxic | Non-toxic | Non-toxic | Non-toxic | Non-toxic | Non-toxic | 0.03 µg/mL (≈ 0.075 µM) | Non-toxic | Non-toxic | Non-toxic | Non-toxic | 90 µg/mL (≈ 225 µM) | 100 µg/mL (≈ 250 µM) | Activity (Salmonella typhimurium [18]): Non-toxic; Activity (Salmonella typhimurium [19]): Non-toxic; Activity (Salmonella typhimurium [20]): Non-toxic; Activity (Salmonella typhimurium [21]): Non-toxic
CCC(C)COC(=O)Nc1nc(=O)n([C@@H]2O[C@H](C)[C@H]3OC(=O)O[C@H]32)cc1F (stereo partly drawn) | Non-toxic | Non-toxic | Non-toxic | Non-toxic | Non-toxic | Non-toxic | 200 µg/mL (≈ 519 µM) | Non-toxic | Non-toxic | Non-toxic | Non-toxic | Non-toxic | Non-toxic | 0.18 µg/mL (≈ 0.467 µM) | Non-toxic | Non-toxic | Non-toxic | Non-toxic | 330 µg/mL (≈ 856 µM) | 70 µg/mL (≈ 182 µM) | Activity (Salmonella typhimurium [18]): Non-toxic; Activity (Salmonella typhimurium [19]): Non-toxic; Activity (Salmonella typhimurium [20]): Non-toxic; Activity (Salmonella typhimurium [21]): Non-toxic
CC(C)CCOC(=O)Nc1nc(=O)n([C@@H]2O[C@H](C)[C@H]3OC(=O)O[C@H]32)cc1F | Non-toxic | Non-toxic | Non-toxic | Non-toxic | Non-toxic | Non-toxic | 350 µg/mL (≈ 908 µM) | Non-toxic | Non-toxic | Non-toxic | Non-toxic | Non-toxic | Non-toxic | 0.13 µg/mL (≈ 0.337 µM) | Non-toxic | Non-toxic | Non-toxic | Non-toxic | 310 µg/mL (≈ 804 µM) | 100 µg/mL (≈ 260 µM) | Activity (Salmonella typhimurium [18]): Non-toxic; Activity (Salmonella typhimurium [19]): Non-toxic; Activity (Salmonella typhimurium [20]): Non-toxic; Activity (Salmonella typhimurium [21]): Non-toxic
O=c1[nH]cc(F)c(=O)[nH]1 [FLUOROURACIL] |  |  |  |  |  |  | 170 µg/mL (≈ 1310 µM) |  |  |  |  |  |  | 0.04 µg/mL (≈ 0.308 µM) |  |  |  |  | 280 µg/mL (≈ 2150 µM) | 690 µg/mL (≈ 5300 µM) | 
